For 31 compounds, IC50 results are on record in ChEMBL document CHEMBL1143528, “Kinesin spindle protein (KSP) inhibitors. Part 1: The discovery of 3,5-diaryl-4,5-dihydropyrazoles as potent and selective inhibitors of the mitotic kinesin KSP” (Bioorg Med Chem Lett, 2005).

Where only a bound is given, the exact number is not on record here.

One assay has as its target T1, Kinesin-like protein KIF11 (Homo sapiens, UniProt P52732).
T1 sequence (P52732 whole entry): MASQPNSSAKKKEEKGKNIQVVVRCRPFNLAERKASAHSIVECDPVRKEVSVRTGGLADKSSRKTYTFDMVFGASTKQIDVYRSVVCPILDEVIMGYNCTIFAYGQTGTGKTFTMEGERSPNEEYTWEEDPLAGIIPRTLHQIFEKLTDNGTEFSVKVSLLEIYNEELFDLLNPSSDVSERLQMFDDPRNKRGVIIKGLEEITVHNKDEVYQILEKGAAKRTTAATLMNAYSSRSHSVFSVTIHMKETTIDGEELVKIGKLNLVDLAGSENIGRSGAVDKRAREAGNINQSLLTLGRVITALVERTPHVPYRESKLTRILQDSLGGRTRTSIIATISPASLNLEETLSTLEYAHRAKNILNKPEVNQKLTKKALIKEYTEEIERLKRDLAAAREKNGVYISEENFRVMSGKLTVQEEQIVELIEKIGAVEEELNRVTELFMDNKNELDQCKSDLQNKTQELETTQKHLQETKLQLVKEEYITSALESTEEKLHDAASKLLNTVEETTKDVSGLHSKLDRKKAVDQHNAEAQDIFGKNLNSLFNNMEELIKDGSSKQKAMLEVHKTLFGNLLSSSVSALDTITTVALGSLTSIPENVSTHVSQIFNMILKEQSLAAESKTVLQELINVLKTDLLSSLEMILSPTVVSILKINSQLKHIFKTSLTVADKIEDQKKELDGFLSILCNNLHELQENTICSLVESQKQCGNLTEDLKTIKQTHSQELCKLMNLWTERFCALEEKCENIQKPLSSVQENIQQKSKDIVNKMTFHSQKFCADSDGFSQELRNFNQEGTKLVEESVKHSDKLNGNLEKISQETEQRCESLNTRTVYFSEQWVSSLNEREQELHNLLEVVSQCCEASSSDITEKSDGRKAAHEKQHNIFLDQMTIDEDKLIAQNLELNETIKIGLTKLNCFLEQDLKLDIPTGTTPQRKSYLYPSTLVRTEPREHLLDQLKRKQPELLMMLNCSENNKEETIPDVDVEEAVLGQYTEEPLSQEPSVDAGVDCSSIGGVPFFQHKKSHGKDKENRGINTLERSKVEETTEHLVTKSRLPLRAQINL
The assay can be described thus: In vitro inhibitory concentration towards kinesin spindle protein activity of ATP hydrolysis in the presence of microtubules measured by ATPase assay (n=3).
What is called IC50 is the midpoint of a concentration-inhibition curve. Turning to `CC(=O)N1N=C(c2cccc(Cl)c2)CC1c1ccccc1` (configuration not stated), the half-inhibitory concentration (IC50) turned out to be 9.8 µM.

For `CC(=O)N1N=C(c2cc(F)ccc2F)CC1c1cccs1` (configuration not stated), the 50% inhibitory concentration (IC50) is 1.8 µM.

On to `CC(=O)N1N=C(c2ccccc2Cl)CC1c1ccccc1` (configuration not stated), for which the IC50 is 3.6 µM. `CC(=O)N1N=C(c2ccccc2)CC1c1cccc(O)c1` (configuration not stated): the half-maximal inhibitory concentration (IC50) stood at 6.9 µM. Turning to `CC(=O)N1N=C(c2ccccc2F)CC1c1ccccc1` (configuration not stated), the IC50 was determined as 3.6 µM. On the same count and under the same terms, next, `CCOC(=O)C1=C(C)NC(=S)N[C@H]1c1cccc(O)c1` [S-MENASTROL]: 10 µM; `CNC(=O)N1N=C(c2cc(F)ccc2F)CC1c1ccccc1` (configuration not stated): 3.1 µM. Regarding `CC(=O)N1N=C(c2cc(F)cc(F)c2)CC1c1ccccc1` (configuration not stated), the IC50 was > 5 µM. Still for that read-out and setting: next, `O=C(c1ccccc1)N1N=C(c2ccccc2Cl)CC1c1cccc(O)c1` (configuration not stated): 13.5 µM; `COc1ccccc1C1=NN(C(C)=O)C(c2ccccc2)C1` (configuration not stated): > 50 µM. On the same count and under the same terms, for `CC(=O)N1N=C(c2ccccc2C(F)(F)F)CC1c1ccccc1` (configuration not stated) the value was > 50 µM; for `CC(=O)N1N=C(c2ccccc2Br)CC1c1ccccc1` (configuration not stated), 23.3 µM. Regarding `CC(=O)N1N=C(c2c(F)cccc2F)CC1c1ccccc1` (configuration not stated), the IC50 was 10.9 µM. Same read-out and setting: for `CC(=O)N1N=C(c2cccc(F)c2F)CC1c1ccccc1` (configuration not stated) the value was 12.7 µM; for `CC(=O)N1N=C(c2cc(F)ccc2F)CC1c1cccc(O)c1` (configuration not stated), 0.051 µM; for `CC(=O)N1N=C(c2ccccc2C)CC1c1ccccc1` (configuration not stated), 46.2 µM.

As to `CC(=O)N1N=C(c2cc(F)ccc2F)C[C@H]1c1cccc(O)c1`, the IC50 turned out to be 0.026 µM.

With `COC(=O)N1N=C(c2ccccc2Cl)CC1c1cccc(O)c1` (configuration not stated), the half-inhibitory concentration (IC50) is > 50 µM. In the case of `CCC(=O)N1N=C(c2ccccc2Cl)CC1c1cccc(O)c1` (configuration not stated), the IC50 was found to be 1.2 µM. For `CC(=O)N1N=C(c2ccccc2Cl)CC1c1cccc(O)c1` (configuration not stated), the IC50 came to 0.45 µM.

In the case of `CC(=O)N1N=C(c2ccc(Cl)cc2)CC1c1ccccc1` (configuration not stated), the concentration for half-maximal inhibition (IC50) is > 50 µM.

Consider `CN1N=C(c2ccccc2Cl)CC1c1cccc(O)c1` (configuration not stated), for which the IC50 is > 50 µM.

For `CC(C)C(=O)N1N=C(c2ccccc2Cl)CC1c1cccc(O)c1` (configuration not stated), the half-inhibitory concentration (IC50) is 1.1 µM. In the case of `CN(C)C(=O)N1N=C(c2cc(F)ccc2F)CC1c1ccccc1` (configuration not stated), the IC50 amounted to 0.084 µM. The same measure, in the same setting: for `CC(=S)N1N=C(c2cc(F)ccc2F)CC1c1ccccc1` (configuration not stated) the value was 0.25 µM. On the same count and under the same terms, for `CC(C)(C)C(=O)N1N=C(c2ccccc2Cl)CC1c1cccc(O)c1` (configuration not stated) the value was 0.46 µM. Same read-out and setting: for `CS(=O)(=O)N1N=C(c2cc(F)ccc2F)CC1c1ccccc1` (configuration not stated) the value was 1.8 µM. Consider `CC(=O)N1N=C(c2cc(F)ccc2F)CC1c1ccccc1` (configuration not stated), for which the IC50 stood at 0.094 µM. Regarding `CC(=O)N1N=C(c2ccccc2)CC1c1ccccc1` (configuration not stated), the IC50 was > 50 µM. The same measure, in the same setting: next, `CC(=O)N1N=C(c2ccc(Cl)cc2Cl)CC1c1ccccc1` (configuration not stated): 37.6 µM; `NCCCC(=O)N1N=C(c2ccccc2Cl)CC1c1cccc(O)c1` (configuration not stated): 6 µM.

In a further assay the target is T2, Caspase-3 (Homo sapiens, UniProt P42574).
T2 sequence (P42574 whole entry): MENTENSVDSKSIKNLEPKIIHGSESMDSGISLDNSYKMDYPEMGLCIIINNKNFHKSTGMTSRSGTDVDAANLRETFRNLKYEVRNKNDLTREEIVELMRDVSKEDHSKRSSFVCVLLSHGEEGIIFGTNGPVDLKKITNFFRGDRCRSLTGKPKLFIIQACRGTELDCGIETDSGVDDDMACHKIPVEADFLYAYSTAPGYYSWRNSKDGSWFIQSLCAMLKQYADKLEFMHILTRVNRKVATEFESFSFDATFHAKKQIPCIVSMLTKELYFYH
As to the kind of experiment: Inhibitory concentration towards caspase-3 induction in human A2780 ovarian carcinoma cells. It is filed as functional, cell-based. The gist of the method:
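A2780 human ovarian carcinoma cells were treated with compound. Caspase-3 activation, used as an apoptosis marker, was then measured in cell lysates with a fluorescent kit that reads release of the AFC fluorophore from DEVD-AFC substrate. The value is a concentration giving 50% of caspase-3 induction.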
`CC(=O)N1N=C(c2cc(F)ccc2F)C[C@H]1c1cccc(O)c1` showed a concentration for half-maximal inhibition (IC50) of 0.015 µM.
